Consider four compounds from PMC5593162 (Clinical and Translational Science, 2017).

Where two headings read alike, the source gives them in different places.

The conditions of data set [1]: cited from earlier work.
For data set [2] the following is noted: ref previous studies; cited from earlier work.
The format of data set [3] is in vivo, healthy adult subjects (human). Summed up:
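Open-label, fixed-sequence, three periods, ≥10-day washouts, overnight-fasted. Single oral inhibitor FDC (50 mg/100 mg) given alone, after H2-antagonist 20 mg orally ~10 h and 2 h before, or ~2 h after PPI 40 mg on day 5 of 5 daily doses. Plasma sampled predose to 96 h; LC-MS/MS. Noncompartmental; t½ = ln2/λz; GMRs via mixed-effects model on log values.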

`COC(=O)N[C@H](C(=O)N1CC2(CC2)C[C@H]1c1ncc(-c2ccc3c(c2)C(F)(F)c2cc(-c4ccc5nc([C@@H]6[C@H]7CC[C@H](C7)N6C(=O)[C@@H](NC(=O)OC)C(C)C)[nH]c5c4)ccc2-3)[nH]1)C(C)C` [ledipasvir]: in data set [1], the “solubility versus stomach pH” value is “decrease as stomach pH increases”.

As to `COC[C@H]1C[C@@H](c2ncc(-c3ccc4c(c3)COc3cc5c(ccc6nc([C@@H]7CC[C@H](C)N7C(=O)[C@@H](NC(=O)OC)C(C)C)[nH]c65)cc3-4)[nH]2)N(C(=O)[C@H](NC(=O)OC)c2ccccc2)C1` [velpatasvir], in data set [1], the “solubility versus stomach pH” value was “decrease as stomach pH increases”.

As for `COC(=O)N[C@H](C(=O)N1CCC[C@H]1c1nc(-c2ccc3c(c2)O[C@@H](c2ccccc2)n2c-3cc3cc(-c4c[nH]c([C@@H]5CCCN5C(=O)[C@@H](NC(=O)OC)C(C)C)n4)ccc32)c[nH]1)C(C)C` [EBR, elbasvir], in data set [2], the “apparent terminal half-life (t½)” value is recorded as about 20 h and the “time to maximum drug concentration (tmax)” value is 2 to 4 h. For the same compound, the “tmax, median” value in data set [3] (EBR in plasma, EBR/GZR FDC + FAM 20 mg given 10 h and 2 h before) turned out to be 3.50 h. In data set [3] (EBR, EBR/GZR FDC + FAM / EBR/GZR FDC), the “C24 GMR” value is given as 1.03. Moreover, the “C24 GMR” value in data set [3] (EBR, EBR/GZR FDC + PAN / EBR/GZR FDC) is listed as 1.03. In addition, in data set [3] (human, plasma, po, 100 mg), the Tmax (in general, the time from dosing to the highest level) came to 3.5 h and the half-life (usually the time in which the quantity being followed falls by half) is 19.3 h.

As to `C=C[C@@H]1C[C@]1(NC(=O)[C@@H]1C[C@@H]2CN1C(=O)[C@H](C(C)(C)C)NC(=O)O[C@@H]1C[C@H]1CCCCCc1nc3ccc(OC)cc3nc1O2)C(=O)NS(=O)(=O)C1CC1` [GZR, grazoprevir], in data set [2], the “apparent terminal half-life (t½)” value is on record as about 20 h and the “time to maximum drug concentration (tmax)” value was 2 to 4 h. For the same compound, in data set [3] (GZR, EBR/GZR FDC + FAM / EBR/GZR FDC), the “C24 GMR” value stood at 1.12. Further, the “C24 GMR” value in data set [3] (GZR, EBR/GZR FDC + PAN / EBR/GZR FDC) is 1.17. This compound also gave a half-life in data set [3] (human, plasma, po, 100 mg) of 33.8 h.
